Experimental data taken from ChEMBL document CHEMBL2331313, “Synthesis and SAR study of modulators inhibiting tRXRα-dependent AKT activation” (Eur J Med Chem, 2013).
Calls of active or inactive are those of the source. The rule behind the calls is not given here.

Assays:
[1] = biological target: T1, Retinoic acid receptor RXR-alpha (Homo sapiens, UniProt P19793); experiment: Displacement of [3H]-9-cis-RA from human GST-tagged N-terminal truncated RXRalpha after 1 hr by liquid scintillation counting
T1 sequence (P19793 whole entry): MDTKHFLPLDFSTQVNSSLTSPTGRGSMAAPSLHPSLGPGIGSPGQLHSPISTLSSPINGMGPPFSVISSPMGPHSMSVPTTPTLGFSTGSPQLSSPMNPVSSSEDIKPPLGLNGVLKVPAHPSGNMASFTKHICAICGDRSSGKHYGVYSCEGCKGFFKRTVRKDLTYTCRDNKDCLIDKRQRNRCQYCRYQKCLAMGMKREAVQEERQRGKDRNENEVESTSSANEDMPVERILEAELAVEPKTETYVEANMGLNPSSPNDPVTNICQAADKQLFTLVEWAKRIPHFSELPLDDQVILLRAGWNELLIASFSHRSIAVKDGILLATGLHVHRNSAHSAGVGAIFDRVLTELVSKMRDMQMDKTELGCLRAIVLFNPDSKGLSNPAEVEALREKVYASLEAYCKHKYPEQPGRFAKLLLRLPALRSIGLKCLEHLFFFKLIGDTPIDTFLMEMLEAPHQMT
In short: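 GST-tagged human RXRα-LBD (223–462) preincubated with unlabeled 9-cis-RA or test compound at varied concentrations in binding buffer (0.15 M KCl, 10 mM Tris·HCl pH 7.4, 8% glycerol, 0.5% CHAPS), 4°C, 1 h; [3H]-9-cis-RA then added to 7.5 nM final, overnight at 4°C. Receptor captured on glutathione sepharose beads; bound radioligand counted by liquid scintillation.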

[2] = biological target: T1, Retinoic acid receptor RXR-alpha; experiment: Displacement of [3H]-9-cis-RA from RXRalpha (unknown origin) by liquid scintillation counting
HCT-116 = experiment: Induction of apoptosis in human HCT116 cells assessed as increase in TNFalpha-induced PARP cleavage at 40 uM after 4 hrs by Western blot analysis; type: functional, cell-based
ZR-75-1 [3] = experiment: Induction of apoptosis in human ZR75-1 cells assessed as PARP cleavage at 30 uM after 6 hrs by Western blot analysis; type: functional, cell-based
In short: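 ZR-75-1 cells (RPMI1640, 10% FBS) treated with vehicle or 30 μM compound for 6 hr. Lysates run on 10% SDS-PAGE, blotted to PVDF and probed with anti-PARP (1:3000) for cleavage, ECL detection.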

HeLa = experiment: Decrease in TNFalpha-induced Akt phosphorylation in RXRalpha-knockdown human HeLa cells at 20 uM incubated for 1 hr prior to TNFalpha-induction measured after 30 mins by Western blot analysis; type: functional, cell-based
ZR-75-1 [4] = experiment: Cytotoxicity against human ZR75-1 cells after 24 hrs by MTT assay; type: functional, cell-based
In short: (§1)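 Cells in RPMI1640 with 10% FBS (37°C, 5% CO2) treated with various concentrations for 24 hr in 96-well format. MTT at 2 mg/mL added for 4 hr at 37°C, formazan dissolved in DMSO, absorbance read at 570 nm for viability.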

PC-3 = experiment: Cytotoxicity against human PC3 cells after 24 hrs by MTT assay; type: functional, cell-based; in short: as §1
[5] = biological target: T2, Retinoic acid receptor RXR-alpha (Homo sapiens) (UniProt P19793); experiment: Inhibition of RXRalpha in human HepG2 cells assessed as inhibition of TNFalpha-induced Akt phosphorylation; type: cell-based
T2 sequence (whole entry): T1 sequence (P19793 whole entry)

[6] = biological target: T2, Retinoic acid receptor RXR-alpha (Homo sapiens); experiment: Inhibition of RXRalpha in human HCT116 cells assessed as inhibition of TNFalpha-induced Akt phosphorylation; type: cell-based; conditions: HCT-116
[7] = biological target: T2, Retinoic acid receptor RXR-alpha (Homo sapiens); experiment: Inhibition of RXRalpha in human A549 cells assessed as inhibition of TNFalpha-induced Akt phosphorylation at 30 uM incubated for 1 hr prior to TNFalpha-induction measured after 30 mins by Western blot analysis; type: cell-based
In short: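 A549 cells (DMEM, 10% FBS) pretreated 1 hr with 30 μM compound, then TNFα (10 ng/mL) for 30 min. Phospho-AKT (1:1000) and total AKT (1:1000) immunoblotted after 10% SDS-PAGE, with ECL detection.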

[8] = biological target: T2, Retinoic acid receptor RXR-alpha (Homo sapiens); experiment: Antagonist activity at RXRalpha (unknown origin) expressed in HCT116 cells assessed as inhibition of 9-cis-RA-induced galactosidase activity after 12 hrs by gal4 reporter gene assay; type: cell-based; conditions: HCT-116, in the assay text read “luciferase activity” for “galactosidase activity”
In short: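 GAL4-RXRα-LBD transactivation in HCT-116 cells: cells transfected for 24 hr with pG5 luciferase reporter (50 ng/well) plus pGAL4-RXRα-LBD vector (50 ng/well), then exposed to 9-cis-RA (10^-7 M) together with varied compound concentrations for 12 hr. Luciferase read by dual-luciferase assay. Cells grown in DMEM with 10% FBS, 37°C, 5% CO2.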

Row | SMILES | IC50 [1] | further results
1 | CC1=C(CC(=O)O)c2ccccc2/C1=C\c1ccc(C(C)C)cc1 | ≥ 100 µM | 
2 | CC1=C(CC(=O)O)c2cc(F)ccc2/C1=C\c1ccc(C#N)cc1 | ≥ 100 µM | 
3 | CC1=C(CC(=O)O)c2cc(F)ccc2/C1=C\c1ccc(C(F)(F)F)cc1 | 4.73 µM | 
4 | CC1=C(CC(=O)O)c2cc(F)ccc2/C1=C\c1cccc(C(F)(F)F)c1 | 8.27 µM | 
5 | CC1=C(CC(N)=O)c2cc(F)ccc2/C1=C\c1ccc(C(C)C)cc1 | ≥ 100 µM | 
6 | CC1=C(CC(=O)O)c2cc(F)ccc2/C1=C\c1cccc(C#N)c1 | ≥ 100 µM | 
7 | CC1=C(CC(N)=O)c2cc(F)ccc2/C1=C/c1ccc(C(C)C)cc1 | ≥ 100 µM | 
8 | CC1=C(CC(=O)O)c2cc(F)ccc2/C1=C\c1ccccc1 | 10.7 µM | 
9 | CC1=C(CCC#N)c2cc(F)ccc2/C1=C\c1ccc(C(C)C)cc1 | ≥ 100 µM | 
10 | CC1=C(CC(=O)O)c2cc(F)ccc2/C1=C\c1ccc([S+](C)[O-])cc1 (stereo unspecified) |  | IC50 [2]: 82.9 µM; Activity (HCT-116): Active; Activity (ZR-75-1 [3]): Active
11 | COc1ccc2c(c1)C(CC(=O)O)=C(C)/C2=C/c1ccc(C(C)C)cc1 | ≥ 100 µM | 
12 | CCOc1ccc(/C=C2/C(C)=C(CC(=O)O)c3cc(F)ccc32)cc1 | ≥ 100 µM | 
13 | CC(C)c1ccc(/C=C2\C=C(CC(=O)O)c3cc(F)ccc32)cc1 | 1.6 µM | Activity (HCT-116): Active; Activity (HeLa): inactive; Activity (ZR-75-1 [3]): Active; Activity (ZR-75-1 [4]): Dose-dependent effect; Activity (PC-3): Dose-dependent effect
14 | CCOc1ccc2c(c1)C(CC(=O)O)=C(C)/C2=C/c1ccc(C(C)C)cc1 | 3.08 µM | 
15 | CC1=C(CC(=O)O)c2cc(F)ccc2/C1=C\c1ccc(C(C)C)cc1 |  | IC50 [2]: 2.4 µM; Activity (HCT-116): Active; inhibition [5]: Active; inhibition [6]: Active; inhibition [7]: Active; Activity (ZR-75-1 [3]): Active; inhibition [8]: Dose-dependent effect
16 | CC1=C(CC(=O)O)c2cc(C)ccc2/C1=C\c1ccc(C(C)C)cc1 | ≥ 100 µM | 
17 | CC(=O)Nc1ccc(/C=C2/C(C)=C(CC(=O)O)c3cc(F)ccc32)cc1 | ≥ 100 µM | 
18 | CC(C)CC1=C(CC(=O)O)c2cc(F)ccc2/C1=C\c1ccc(C(C)C)cc1 | 3.15 µM | 
19 | CCC1=C(CC(=O)O)c2cc(F)ccc2/C1=C\c1ccc(C(C)C)cc1 | 6.29 µM | 
20 | CC1=C(CC(=O)O)c2cc(C(C)C)ccc2/C1=C\c1ccc(C(C)C)cc1 | ≥ 100 µM | 
21 | CC1=C(CC(=O)O)c2cc(F)ccc2/C1=C\c1ccc(-c2ccccn2)cc1 | ≥ 100 µM | 
22 | CC1=C(CCC(=O)O)c2cc(F)ccc2/C1=C\c1ccc(C(C)C)cc1 | 5.71 µM | 
23 | COc1cccc(/C=C2/C(C)=C(CC(=O)O)c3cc(F)ccc32)c1 | ≥ 100 µM | 
24 | CC1=C(CC(=O)O)c2cc(F)ccc2/C1=C\c1ccc(N(C)C)cc1 | ≥ 100 µM | 
25 | CC1=C(CC(=O)O)c2cc(F)ccc2/C1=C\c1ccc(C(C)(C)C)cc1 | ≥ 100 µM | 
26 | COc1ccc(/C=C2/C(C)=C(CC(=O)O)c3cc(F)ccc32)cc1 | ≥ 100 µM | 
27 | CCc1ccc2c(c1)C(CC(=O)O)=C(C)/C2=C/c1ccc(C(C)C)cc1 | ≥ 100 µM | 
28 | CC1=C(CC(=O)O)c2cc(Cl)ccc2/C1=C\c1ccc(C(C)C)cc1 | ≥ 100 µM | 
